Where “and” joins values, the source holds several entries; their conditions need not be identical. Equal values may be shown once.
Assays:
[1] = target: T1, Adrenergic receptor alpha-1 (Rattus norvegicus, UniProt P15823+P23944+P43140); assay: Ability to bind to alpha-1 adrenergic receptor in vitro in cortex of the rat brain using [3H]prazosin radioligand; type: tissue-based
T1 sequence (P15823 whole entry): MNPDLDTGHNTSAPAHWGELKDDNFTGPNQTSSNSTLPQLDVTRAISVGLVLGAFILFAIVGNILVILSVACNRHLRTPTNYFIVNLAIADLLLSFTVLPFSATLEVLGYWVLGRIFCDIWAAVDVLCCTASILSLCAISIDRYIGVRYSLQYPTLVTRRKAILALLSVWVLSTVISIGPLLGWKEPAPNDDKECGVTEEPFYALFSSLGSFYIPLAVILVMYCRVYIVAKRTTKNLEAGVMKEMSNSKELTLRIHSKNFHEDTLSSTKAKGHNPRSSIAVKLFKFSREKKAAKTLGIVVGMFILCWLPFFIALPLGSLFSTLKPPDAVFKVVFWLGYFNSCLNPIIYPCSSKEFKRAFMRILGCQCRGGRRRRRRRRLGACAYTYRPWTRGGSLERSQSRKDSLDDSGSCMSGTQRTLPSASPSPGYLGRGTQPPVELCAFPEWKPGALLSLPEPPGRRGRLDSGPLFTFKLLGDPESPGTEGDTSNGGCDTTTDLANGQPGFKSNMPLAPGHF
T1 sequence (P23944 whole entry): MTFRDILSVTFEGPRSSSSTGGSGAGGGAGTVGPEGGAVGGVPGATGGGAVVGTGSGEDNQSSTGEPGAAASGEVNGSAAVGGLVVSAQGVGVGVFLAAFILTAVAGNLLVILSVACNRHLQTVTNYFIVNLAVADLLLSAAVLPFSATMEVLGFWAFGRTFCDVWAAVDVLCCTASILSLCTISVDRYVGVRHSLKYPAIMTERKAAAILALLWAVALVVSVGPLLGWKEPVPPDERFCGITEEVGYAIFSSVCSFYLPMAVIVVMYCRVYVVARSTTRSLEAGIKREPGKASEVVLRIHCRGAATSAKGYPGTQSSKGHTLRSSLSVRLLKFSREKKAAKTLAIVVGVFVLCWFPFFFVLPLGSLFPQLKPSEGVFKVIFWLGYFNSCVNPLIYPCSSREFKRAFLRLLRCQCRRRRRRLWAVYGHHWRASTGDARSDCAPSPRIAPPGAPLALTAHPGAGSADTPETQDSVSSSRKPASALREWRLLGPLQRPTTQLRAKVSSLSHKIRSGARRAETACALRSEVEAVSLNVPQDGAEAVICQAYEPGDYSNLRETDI
T1 sequence (P43140 whole entry): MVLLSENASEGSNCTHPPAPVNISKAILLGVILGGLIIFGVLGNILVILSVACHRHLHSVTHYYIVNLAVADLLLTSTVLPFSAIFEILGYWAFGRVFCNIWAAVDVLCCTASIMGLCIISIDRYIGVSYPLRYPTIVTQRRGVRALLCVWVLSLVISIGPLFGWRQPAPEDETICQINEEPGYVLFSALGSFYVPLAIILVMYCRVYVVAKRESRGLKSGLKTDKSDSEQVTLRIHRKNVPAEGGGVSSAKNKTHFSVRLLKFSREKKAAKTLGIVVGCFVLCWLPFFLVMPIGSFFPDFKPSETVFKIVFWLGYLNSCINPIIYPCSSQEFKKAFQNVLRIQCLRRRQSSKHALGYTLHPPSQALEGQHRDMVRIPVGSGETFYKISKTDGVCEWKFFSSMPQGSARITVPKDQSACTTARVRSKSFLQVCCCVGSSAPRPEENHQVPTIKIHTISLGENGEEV
Method in brief: (§1)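 Competition binding in rat brain tissue: hippocampus with [3H]-8-OH-DPAT (5-HT1A); cortex with [3H]-ketanserin (5-HT2A) or [3H]-prazosin (α1). Ki from at least three experiments using 10–14 concentrations (10⁻¹⁰–10⁻⁵ M), each in triplicate.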

[2] = target: 5-hydroxytryptamine receptor 2A (Rattus norvegicus, UniProt P14842); assay: Ability to bind to central serotonin 5-hydroxytryptamine 2A receptor in vitro in cortex of the rat brain using [3H]ketanserin radioligand; type: tissue-based; method in brief: as §1
Mus musculus = organism: Mus musculus; assay: Ability to inhibit 8-OH-DPAT-induced hypothermia was taken as a measure of presynaptic antagonistic activity; Antagonist; type: functional, organism-based; conditions: filed as antagonist
[3] = target: T2, 5-hydroxytryptamine receptor 1A (Rattus norvegicus, UniProt P19327); assay: Ability to bind to central serotonin 5-hydroxytryptamine 1A receptor in vitro in hippocampus of the rat brain using [3H]8-OH-DPAT radioligand; type: tissue-based; method in brief: as §1
T2 sequence (P19327 whole entry): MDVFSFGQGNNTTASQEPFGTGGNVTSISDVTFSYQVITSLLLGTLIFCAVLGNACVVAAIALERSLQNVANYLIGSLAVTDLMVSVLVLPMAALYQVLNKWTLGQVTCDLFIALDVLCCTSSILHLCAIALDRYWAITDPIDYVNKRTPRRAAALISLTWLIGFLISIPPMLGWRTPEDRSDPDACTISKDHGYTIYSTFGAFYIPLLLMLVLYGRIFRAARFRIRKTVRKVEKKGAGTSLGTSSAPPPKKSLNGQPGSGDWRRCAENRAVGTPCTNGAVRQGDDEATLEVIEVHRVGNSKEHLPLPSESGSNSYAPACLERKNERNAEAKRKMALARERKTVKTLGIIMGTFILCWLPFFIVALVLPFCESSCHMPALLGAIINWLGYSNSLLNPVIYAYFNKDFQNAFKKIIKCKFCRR

[4] = target: 5-hydroxytryptamine receptor 2A (Mus musculus) (UniProt P35363); assay: The ability to antagonize head twitches in mice, observed after administration of (+/-)- DOI, was used to evaluate 5-HT2A receptor antagonistic property; Antagonist; type: functional, organism-based; conditions: filed as antagonist
Method in brief: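 Male Albino Swiss mice habituated 20 min in glass cages; compounds ip (1% Tween 80) 60 min before (±)-DOI 2.5 mg/kg; head twitches counted for 20 min after DOI. ID50 by Litchfield-Wilcoxon.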

[5] = target: 5-hydroxytryptamine receptor 1A (Rattus norvegicus) (UniProt P19327); assay: Ability inhibit symptoms induced by 8-OH-DPAT was regarded as postsynaptic 5-HT1A receptor antagonistic activity; Antagonist; conditions: filed as antagonist
D(2) dopamine receptor = D(2) dopamine receptor (Rattus norvegicus, UniProt P61169); assay: Ability to bind to Dopamine receptor D2 in vitro in rat sriatal membranes using [3H]spiperone radioligand; type: cell membranes
Method in brief: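 Rat striatal membranes with [3H]spiperone; ketanserin 50 nM in buffer to block 5-HT2A binding; nonspecific binding with (±)-butaclamol 5 μM; 50 mM potassium phosphate pH 7.4; 37 °C, 30 min; vacuum filtration onto glass fiber, scintillation counting. Ki via Cheng-Prusoff from ≥3 experiments, 10 concentrations in triplicate.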

[6] = target: T3, 5-hydroxytryptamine receptor 1A (Mus musculus) (UniProt Q64264); assay: The hypothermia produced in mice was regarded as a measure of presynaptic 5-HT1A receptor agonistic activity; Agonist; type: functional; conditions: filed as agonist
T3 sequence (whole entry): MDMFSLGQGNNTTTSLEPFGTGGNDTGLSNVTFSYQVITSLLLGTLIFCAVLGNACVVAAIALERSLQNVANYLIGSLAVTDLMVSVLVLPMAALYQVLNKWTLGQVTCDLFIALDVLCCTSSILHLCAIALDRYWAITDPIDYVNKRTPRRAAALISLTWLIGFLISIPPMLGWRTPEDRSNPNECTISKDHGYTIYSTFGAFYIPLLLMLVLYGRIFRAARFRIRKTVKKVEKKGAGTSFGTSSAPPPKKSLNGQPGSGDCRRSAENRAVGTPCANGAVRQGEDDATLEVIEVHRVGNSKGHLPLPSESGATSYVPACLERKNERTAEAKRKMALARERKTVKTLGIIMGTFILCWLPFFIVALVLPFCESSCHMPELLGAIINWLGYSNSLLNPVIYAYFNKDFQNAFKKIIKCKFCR

Rattus norvegicus [7] = assay: Effect of compound administered 60 min before the test in the forced swimming test in Rat (8 rats per group) at 20 mg/kg; type: functional
Method in brief: (§2)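 Male Wistar rats, n=8/group; forced swim per Porsolt: 15 min pretest in cylinders with 15 cm water at 25 °C, retest 24 h later; total immobility over 5 min. Drug ip 60 min before test; imipramine in saline, test compound suspended in 1% Tween 80; Dunnett test vs vehicle.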

Rattus norvegicus [8] = assay: Effect of compound administered 60 min before the test in the forced swimming test in Rat (8 rats per group) at 5 mg/kg; type: functional; method in brief: as §2
Rattus norvegicus [9] = assay: Effect of Compound administered 60 min before the test in the conflict drinking test in rat (n = 8 rats/group) at 5 mg/kg; type: functional
Method in brief: (§3)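 Male Wistar rats (250-300 g), compound suspended in 1% aqueous Tween 80, given ip (2 mL/kg) 60 min before test. Rats adapted 10 min to chamber, water-deprived 24 h, readapted 10 min with bottle, 30 min home-cage drinking, deprived another 24 h. After 30 s free drinking, licks punished by 0.5 mA shock; shocks accepted in 5 min counted. n=8/group; ANOVA with Dunnett test.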

Rattus norvegicus [10] = assay: Effect of compound administered 60 min before the test in the forced swimming test in Rat (8 rats per group) at 10 mg/kg; type: functional; method in brief: as §2
Rattus norvegicus [11] = assay: Effect of compound administered 60 min before the test in the forced swimming test in Rat (8 rats per group) at 30 mg/kg; type: functional; method in brief: as §2
Rattus norvegicus [12] = assay: Effect of compound administered 60 min before the test in the forced swimming test in Rat (8 rats per group) at 40 mg/kg; type: functional; method in brief: as §2
Rattus norvegicus [13] = assay: Effect of Compound administered 60 min before the test in the conflict drinking test in rat (n = 8 rats/group) at 2.5 mg/kg; type: functional; method in brief: as §3

Chain of D(2) dopamine receptor (P61169 whole entry): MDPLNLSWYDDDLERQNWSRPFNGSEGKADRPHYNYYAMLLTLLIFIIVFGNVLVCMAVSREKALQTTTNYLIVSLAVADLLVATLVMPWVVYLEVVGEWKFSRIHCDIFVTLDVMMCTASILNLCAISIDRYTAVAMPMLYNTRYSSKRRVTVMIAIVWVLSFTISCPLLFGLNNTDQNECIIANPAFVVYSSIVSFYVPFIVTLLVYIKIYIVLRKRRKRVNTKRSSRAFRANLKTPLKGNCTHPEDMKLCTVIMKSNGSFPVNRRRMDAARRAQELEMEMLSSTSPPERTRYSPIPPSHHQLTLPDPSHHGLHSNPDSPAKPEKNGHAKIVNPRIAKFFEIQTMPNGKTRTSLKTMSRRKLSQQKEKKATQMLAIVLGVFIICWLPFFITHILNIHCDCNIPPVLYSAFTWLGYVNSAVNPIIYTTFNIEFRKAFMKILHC
Chain of 5-hydroxytryptamine receptor 2A (P14842 whole entry): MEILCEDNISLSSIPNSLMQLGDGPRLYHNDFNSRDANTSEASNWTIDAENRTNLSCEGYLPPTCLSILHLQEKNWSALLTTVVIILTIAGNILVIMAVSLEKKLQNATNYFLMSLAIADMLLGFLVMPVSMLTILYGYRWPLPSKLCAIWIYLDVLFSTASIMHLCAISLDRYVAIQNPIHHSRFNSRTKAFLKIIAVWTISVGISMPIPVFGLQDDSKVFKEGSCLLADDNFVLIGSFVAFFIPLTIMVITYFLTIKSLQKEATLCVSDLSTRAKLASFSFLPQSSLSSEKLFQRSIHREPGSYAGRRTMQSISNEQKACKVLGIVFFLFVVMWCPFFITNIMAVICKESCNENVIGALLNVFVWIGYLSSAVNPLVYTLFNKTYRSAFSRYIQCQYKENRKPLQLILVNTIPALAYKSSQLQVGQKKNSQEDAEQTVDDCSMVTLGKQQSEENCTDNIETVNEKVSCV
Chain of 5-hydroxytryptamine receptor 2A (Mus musculus) (P35363 whole entry): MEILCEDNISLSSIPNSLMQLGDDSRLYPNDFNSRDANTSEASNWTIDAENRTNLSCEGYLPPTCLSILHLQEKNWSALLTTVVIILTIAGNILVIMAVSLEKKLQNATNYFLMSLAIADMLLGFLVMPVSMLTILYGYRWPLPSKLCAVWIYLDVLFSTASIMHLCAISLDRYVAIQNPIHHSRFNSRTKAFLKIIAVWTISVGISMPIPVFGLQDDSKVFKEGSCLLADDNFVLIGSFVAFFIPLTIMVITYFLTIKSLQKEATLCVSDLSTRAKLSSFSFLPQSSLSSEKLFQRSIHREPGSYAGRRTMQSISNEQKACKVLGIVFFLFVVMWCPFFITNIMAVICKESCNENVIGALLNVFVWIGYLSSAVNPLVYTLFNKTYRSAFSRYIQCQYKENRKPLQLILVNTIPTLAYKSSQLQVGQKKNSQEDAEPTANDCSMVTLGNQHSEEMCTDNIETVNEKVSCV

Structure (SMILES) | Ki [1] [µM] | Ki [2] [µM] | Ki [3] [µM] | Functional profile [5] | Ki (D(2) dopamine receptor) [µM] | Functional profile [6] | further results
Cn1c(=O)c2c(nc3nc(NCCCN4CCN(c5ccccc5)CC4)ccn32)n(C)c1=O | 0.025 | 0.072 | 0.019 | Antagonist | 0.43 | – | Functional profile (Mus musculus): Antagonist; Functional profile [4]: Antagonist
Cn1c(=O)c2c(nc3nc(NCCN4CCN(c5cccc(Cl)c5)CC4)c(Br)cn32)n(C)c1=O | – | 0.064 | 0.068 | Antagonist | 0.165 | – | Functional profile [4]: Antagonist
COc1ccccc1N1CCN(CCCNc2nc3nc4c(c(=O)n(C)c(=O)n4C)n3cc2Br)CC1 | 0.038 | 0.88 | 0.036 | Antagonist | 0.325 | Agonist | –
Cn1c(=O)c2c(nc3nc(NCCN4CCN(c5cccc(Cl)c5)CC4)ccn32)n(C)c1=O | 0.029 | 0.234 | 0.023 | Antagonist | 0.182 | Agonist | –
COc1ccccc1N1CCN(CCCn2c(=O)ccn3c4c(=O)n(C)c(=O)n(C)c4nc23)CC1 | – | 3.88 | 0.0104 | – | – | – | –
COc1ccccc1N1CCN(CCNc2ccn3c(n2)nc2c3c(=O)n(C)c(=O)n2C)CC1 | 0.058 | 0.246 | 0.0011 | Antagonist | 1.33 | – | Functional profile (Mus musculus): Antagonist
Cn1c(=O)c2c(nc3nc(NCCN4CCN(c5ccccc5)CC4)c(Br)cn32)n(C)c1=O | – | 0.44 | 0.087 | Antagonist | 1.24 | – | –
Cn1c(=O)c2c(nc3nc(NCCCN4CCN(c5cccc(Cl)c5)CC4)c(Br)cn32)n(C)c1=O | 0.046 | 0.085 | 0.049 | Antagonist | 0.264 | Agonist | Functional profile [4]: Antagonist
COc1ccccc1N1CCN(CCCN2CCCn3c2nc2c3c(=O)n(C)c(=O)n2C)CC1 | – | 0.562 | 0.0172 | – | – | – | –
Cn1c(=O)c2c(nc3nc(NCCCN4CCN(c5ccccc5)CC4)c(Br)cn32)n(C)c1=O | 0.011 | 0.297 | 0.011 | – | 0.414 | Agonist | Effect (Rattus norvegicus [7]): 69.6%; Immobility time (Rattus norvegicus [7]): 165.6 s; Effect (Rattus norvegicus [8]): 73.1%; Immobility time (Rattus norvegicus [8]): 173.9 s; Effect (Rattus norvegicus [9]): 491.9%; No. of shocks accepted/5 min (Rattus norvegicus [9]): 36.4; Effect (Rattus norvegicus [10]): 64.4%; Immobility time (Rattus norvegicus [10]): 153.1 s
COc1ccccc1N1CCN(CCCNc2ccn3c(n2)nc2c3c(=O)n(C)c(=O)n2C)CC1 | 0.033 | 0.835 | 0.034 | Antagonist | 1.17 | – | –
Cn1c(=O)c2c(nc3n2CCCN3CCCCN2CCN(c3ccccc3)CC2)n(C)c1=O | – | 0.243 | 0.0021 | – | – | – | –
CN(C)CCCN1c2ccccc2CCc2ccccc21 [IMIPRAMINE] | – | – | – | – | – | – | Effect (Rattus norvegicus [7]): 81.9%; Immobility time (Rattus norvegicus [7]): 155 s; Effect (Rattus norvegicus [11]): 63.3%; Immobility time (Rattus norvegicus [11]): 120.4 s; Effect (Rattus norvegicus [12]): 52.7%; Immobility time (Rattus norvegicus [12]): 99.7 s
COc1ccccc1N1CCN(CCNc2nc3nc4c(c(=O)n(C)c(=O)n4C)n3cc2Br)CC1 | 0.062 | 0.086 | 0.062 | Antagonist | 0.226 | Agonist | –
Cn1c(=O)c2c(nc3n(CCCN4CCN(c5ccccc5)CC4)c(=O)ccn23)n(C)c1=O | – | 4.68 | 0.025 | – | – | – | –
Cn1c(=O)c2c(nc3nc(NCCCN4CCN(c5cccc(Cl)c5)CC4)ccn32)n(C)c1=O | 0.021 | 0.056 | 0.046 | Antagonist | 0.094 | Agonist | Functional profile [4]: Antagonist
CN1C(=O)CN=C(c2ccccc2)c2cc(Cl)ccc21 [DIAZEPAM] | – | – | – | – | – | – | Effect (Rattus norvegicus [13]): 306.5% and 685.7%; No. of shocks accepted/5 min (Rattus norvegicus [13]): 23.6 and 52.8; Effect (Rattus norvegicus [9]): 533.8%; No. of shocks accepted/5 min (Rattus norvegicus [9]): 41.1
